Calls of active or inactive are those of the source. The rule behind the calls is not given here.
Experiments:
[1] = tested on: 3T3-L1; assay: Increase in PPARalpha mRNA expression mouse 3T3L1 cells at 10 uM after 24 hrs by SYBR Green-based expression analysis relative to control; format: functional, cell-based
[2] = tested on: 3T3-L1; assay: Increase in Glut-4 mRNA expression mouse 3T3L1 cells at 10 uM after 24 hrs by SYBR Green-based expression analysis relative to control; format: functional
[3] = tested on: 3T3-L1; assay: Increase in PPARgamma mRNA expression mouse 3T3L1 cells at 10 uM after 24 hrs by SYBR Green-based expression analysis relative to control; format: functional
[4] = tested on: Rattus norvegicus; assay: Antidiabetic activity in streptozotocin-nicotinamide-induced NIDDM Wistar rat model assessed as reduction in blood glucose level at 5 mg/kg administered intragastrically measured at 3 hrs post dose relative to control; format: functional; parameters: scale not given: the % may be the effect or the level left; conditions: route intragastric
Outline: (§1)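 Streptozotocin–nicotinamide-induced diabetic rats received one intragastric dose (test agent 50 mg/Kg; glibenclamide 5 mg/Kg as hypoglycemic control). Blood glucose was sampled at 0, 1, 3, 5 and 7 h after dosing. Change was expressed as percentage variation of glycemia from zero hour, negative meaning a decrease. Values are mean ± SEM (n = 6), compared with a control group.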

[5] = tested on: Rattus norvegicus; assay: Antidiabetic activity in streptozotocin-nicotinamide-induced NIDDM Wistar rat model assessed as reduction in blood glucose level at 5 mg/kg administered intragastrically measured at 7 hrs post dose relative to control; format: functional; parameters: scale not given: the % may be the effect or the level left; conditions: route intragastric; outline: as §1
[6] = tested on: Rattus norvegicus; assay: Antidiabetic activity in streptozotocin-nicotinamide-induced NIDDM Wistar rat model assessed as reduction in blood glucose level at 5 mg/kg administered intragastrically measured at 5 hrs post dose relative to control; format: functional; parameters: scale not given: the % may be the effect or the level left; conditions: route intragastric; outline: as §1
[7] = tested on: Rattus norvegicus; assay: Antidiabetic activity in streptozotocin-nicotinamide-induced NIDDM Wistar rat model assessed as reduction in blood glucose level at 5 mg/kg administered intragastrically measured at 1 hr post dose relative to control; format: functional; parameters: scale not given: the % may be the effect or the level left; conditions: route intragastric; outline: as §1
[8] = tested on: Rattus norvegicus; assay: Antidiabetic activity in streptozotocin-nicotinamide-induced NIDDM Wistar rat model assessed as reduction in blood glucose level at 50 mg/kg administered intragastrically measured at 5 hrs post dose relative to control; format: functional; parameters: scale not given: the % may be the effect or the level left; conditions: route intragastric; outline: as §1
[9] = tested on: Rattus norvegicus; assay: Antidiabetic activity in streptozotocin-nicotinamide-induced NIDDM Wistar rat model assessed as reduction in blood glucose level at 50 mg/kg administered intragastrically measured at 1 hr post dose relative to control; format: functional; parameters: scale not given: the % may be the effect or the level left; conditions: route intragastric; outline: as §1
[10] = tested on: Rattus norvegicus; assay: Antidiabetic activity in streptozotocin-nicotinamide-induced NIDDM Wistar rat model assessed as reduction in blood glucose level at 50 mg/kg administered intragastrically measured at 7 hrs post dose relative to control; format: functional; parameters: scale not given: the % may be the effect or the level left; conditions: route intragastric; outline: as §1
[11] = tested on: Rattus norvegicus; assay: Antidiabetic activity in streptozotocin-nicotinamide-induced NIDDM Wistar rat model assessed as reduction in blood glucose level at 50 mg/kg administered intragastrically measured at 3 hrs post dose relative to control; format: functional; parameters: scale not given: the % may be the effect or the level left; conditions: route intragastric; outline: as §1

## O=C(O)COc1ccc(NC(=O)COc2ccc(/C=C3\SC(=O)NC3=O)cc2)cc1
[1]
  Activity: inactive
[2]
  fold change (FC): 2
[3]
  fold change (FC): 2

## COc1ccc(Cl)cc1C(=O)NCCc1ccc(S(=O)(=O)NC(=O)NC2CCCCC2)cc1 [GLYBURIDE]
[4]
  Activity: 36.3%
[5]
  Activity: 43.6%
[6]
  Activity: 37.5%
[7]
  Activity: 20.5%

## CCOC(=O)COc1ccc(NC(=O)COc2ccc(/C=C3\SC(=O)NC3=O)cc2)cc1
[1]
  Activity: inactive
[2]
  fold change (FC): 2
[8]
  Activity: 36.7%
[9]
  Activity: 4.4%
[10]
  Activity: 31%
[11]
  Activity: 20.5%
[3]
  fold change (FC): 2

— ChEMBL document CHEMBL3351797, “Synthesis, in vitro and in silico studies of a PPARγ and GLUT-4 modulator with hypoglycemic effect” (2014)
